Data on three compounds can be found in ChEMBL document CHEMBL1152560, “Substituted 2-arylbenzothiazoles as kinase inhibitors: hit-to-lead optimization” (Bioorg Med Chem, 2009).

Experiment [1] has as its target Dual specificity tyrosine-phosphorylation-regulated kinase 1B (Homo sapiens) (UniProt Q9Y463). The experiment is described as follows: Residual activity of DYRK1B at 1 uM by microplate scintillation counting.
In experiment [2] the target is G protein-coupled receptor kinase 5 (Homo sapiens) (UniProt P34947). Put plainly: Residual activity of GRK5 at 1 uM by microplate scintillation counting.
Experiment [3] has the same target. The experiment is described as follows: Residual activity of GRK5 at 0.1 uM by microplate scintillation counting.
Experiment [4] deals with Glycogen synthase kinase-3 beta (Homo sapiens) (UniProt P49841). Put plainly: Residual activity of GSK3-beta at 0.1 uM by microplate scintillation counting.
The target in experiment [5] is Homeodomain-interacting protein kinase 1 (Homo sapiens) (UniProt Q86Z02). Put plainly: Residual activity of HIPK1 at 0.1 uM by microplate scintillation counting.
Experiment [6] deals with Tyrosine-protein kinase JAK2 (Homo sapiens) (UniProt O60674). Put plainly: Residual activity of JAK2 at 0.1 uM by microplate scintillation counting.
The target of experiment [7] is Serine/threonine-protein kinase MARK2 (Homo sapiens) (UniProt Q7KZI7). The experiment is described as follows: Residual activity of MARK2 at 0.1 uM by microplate scintillation counting.
Experiment [8] deals with Serine/threonine-protein kinase PAK 1 (Homo sapiens) (UniProt Q13153). The experiment is described as follows: Residual activity of PAK1 at 1 uM by microplate scintillation counting.
Experiment [9] addresses Serine/threonine-protein kinase N2 (Homo sapiens) (UniProt Q16513). The experiment is described as follows: Residual activity of PRK2 at 1 uM by microplate scintillation counting.
For experiment [10], the target named is T1, Serine/threonine-protein kinase 4 (Homo sapiens) (UniProt Q13043).
T1 sequence (whole entry): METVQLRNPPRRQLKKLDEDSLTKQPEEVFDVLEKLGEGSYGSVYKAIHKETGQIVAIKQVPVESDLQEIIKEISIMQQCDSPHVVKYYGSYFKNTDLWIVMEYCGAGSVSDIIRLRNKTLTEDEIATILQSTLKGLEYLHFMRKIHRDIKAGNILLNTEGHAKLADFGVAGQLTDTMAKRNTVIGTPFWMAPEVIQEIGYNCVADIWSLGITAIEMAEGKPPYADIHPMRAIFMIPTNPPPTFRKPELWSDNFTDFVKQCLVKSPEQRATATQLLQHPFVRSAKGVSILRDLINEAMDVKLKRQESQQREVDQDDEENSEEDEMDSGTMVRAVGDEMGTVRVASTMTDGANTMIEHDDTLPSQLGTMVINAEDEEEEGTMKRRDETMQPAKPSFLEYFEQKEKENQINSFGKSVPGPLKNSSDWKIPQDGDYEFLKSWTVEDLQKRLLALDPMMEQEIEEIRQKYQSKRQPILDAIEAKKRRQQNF
The experiment is described as follows: Residual activity of MST1 at 0.1 uM by microplate scintillation counting.

Experiment [11] deals with Casein kinase II subunit alpha (Homo sapiens) (UniProt P68400). The experiment is described as follows: Residual activity of CK2alpha1 at 10 uM by microplate scintillation counting.
For experiment [12], the system named is Epidermal growth factor receptor (Homo sapiens), P00533 [L858R]. The experiment is described as follows: Residual activity of EGFR L858R mutant at 10 uM by microplate scintillation counting.
The target of experiment [13] is Tyrosine-protein kinase Fes/Fps (Homo sapiens) (UniProt P07332). The experiment is described as follows: Residual activity of FES at 10 uM by microplate scintillation counting.
Experiment [14] has as its target G protein-coupled receptor kinase 6 (Homo sapiens) (UniProt P43250). Put plainly: Residual activity of GRK6 at 10 uM by microplate scintillation counting.
Experiment [15] concerns the target Activin receptor type-1-like (Homo sapiens) (UniProt P37023). The experiment is described as follows: Residual activity of ACV-RL1 at 1 uM by microplate scintillation counting.
The next experiment concerns the target Aurora kinase B (Homo sapiens, UniProt Q96GD4). Put plainly: Residual activity of Aurora-B at 1 uM by microplate scintillation counting.
Experiment [16] addresses Cyclin-dependent kinase 16 (Homo sapiens) (UniProt Q00536). Put plainly: Residual activity of PCTAIRE1 at 10 uM by microplate scintillation counting.
Experiment [17] addresses Protein kinase C delta type (Homo sapiens) (UniProt Q05655). Put plainly: Residual activity of PKCdelta at 10 uM by microplate scintillation counting.
In experiment [18] the target is Cyclin-dependent kinase 2/cyclin E1 (Homo sapiens) (UniProt P24864+P24941). The experiment is described as follows: Residual activity of CDK2/Cyclin E at 1 uM by microplate scintillation counting. The class given is protein-complex assay.
Experiment [19] concerns the target T2, Cytoplasmic tyrosine-protein kinase BMX (Homo sapiens) (UniProt P51813).
T2 sequence (whole entry): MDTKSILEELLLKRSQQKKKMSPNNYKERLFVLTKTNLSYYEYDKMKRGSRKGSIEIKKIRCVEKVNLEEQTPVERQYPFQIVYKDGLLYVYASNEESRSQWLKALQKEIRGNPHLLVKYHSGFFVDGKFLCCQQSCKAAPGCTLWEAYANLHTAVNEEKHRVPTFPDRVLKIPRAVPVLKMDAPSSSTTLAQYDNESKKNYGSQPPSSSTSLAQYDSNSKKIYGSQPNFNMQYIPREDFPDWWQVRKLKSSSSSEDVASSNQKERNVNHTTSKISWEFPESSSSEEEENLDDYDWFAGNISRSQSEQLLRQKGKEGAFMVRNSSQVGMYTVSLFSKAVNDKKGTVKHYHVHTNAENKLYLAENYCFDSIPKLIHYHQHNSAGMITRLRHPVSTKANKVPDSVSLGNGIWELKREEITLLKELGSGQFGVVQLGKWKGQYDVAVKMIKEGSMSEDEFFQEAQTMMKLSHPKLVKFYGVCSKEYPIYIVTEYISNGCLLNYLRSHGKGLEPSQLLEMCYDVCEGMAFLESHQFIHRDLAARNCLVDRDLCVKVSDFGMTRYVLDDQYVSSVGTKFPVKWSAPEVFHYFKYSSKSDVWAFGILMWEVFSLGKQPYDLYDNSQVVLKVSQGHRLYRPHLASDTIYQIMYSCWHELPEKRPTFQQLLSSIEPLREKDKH
Put plainly: Residual activity of BMX at 0.1 uM by microplate scintillation counting.

For experiment [20], the target named is Protein-tyrosine kinase 6 (Homo sapiens) (UniProt Q13882). Put plainly: Residual activity of BRK at 0.1 uM by microplate scintillation counting.
In experiment [21] the target is CDK4/Cyclin D3 (Homo sapiens) (UniProt P11802+P30281). The experiment is described as follows: Residual activity of CDK4/Cyclin D3 at 0.1 uM by microplate scintillation counting. The experiment is classed as protein-complex assay.
Experiment [22] has as its target Serine/threonine-protein kinase 33 (Homo sapiens) (UniProt Q9BYT3). The experiment is described as follows: Residual activity of STK33 at 10 uM by microplate scintillation counting.
In experiment [23] the target is Vascular endothelial growth factor receptor 3 (Homo sapiens, UniProt P35916). The experiment is described as follows: Inhibition of VEGFR3 by microplate scintillation counting. In short, it runs like this: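 Radiometric FlashPlate assay using recombinant kinase (10–200 ng/well) with poly(Glu,Tyr)4:1 substrate. Buffer: 60 mM HEPES-NaOH pH 7.5, 3 mM MgCl2, 3 mM MnCl2, 3 µM orthovanadate, 1.2 mM DTT, PEG 20000, 1 µM [γ-33P]-ATP. Run 80 min at 30 °C, stopped with H3PO4, and 33P incorporation counted.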
Vascular endothelial growth factor receptor 3, sequence (P35916 whole entry): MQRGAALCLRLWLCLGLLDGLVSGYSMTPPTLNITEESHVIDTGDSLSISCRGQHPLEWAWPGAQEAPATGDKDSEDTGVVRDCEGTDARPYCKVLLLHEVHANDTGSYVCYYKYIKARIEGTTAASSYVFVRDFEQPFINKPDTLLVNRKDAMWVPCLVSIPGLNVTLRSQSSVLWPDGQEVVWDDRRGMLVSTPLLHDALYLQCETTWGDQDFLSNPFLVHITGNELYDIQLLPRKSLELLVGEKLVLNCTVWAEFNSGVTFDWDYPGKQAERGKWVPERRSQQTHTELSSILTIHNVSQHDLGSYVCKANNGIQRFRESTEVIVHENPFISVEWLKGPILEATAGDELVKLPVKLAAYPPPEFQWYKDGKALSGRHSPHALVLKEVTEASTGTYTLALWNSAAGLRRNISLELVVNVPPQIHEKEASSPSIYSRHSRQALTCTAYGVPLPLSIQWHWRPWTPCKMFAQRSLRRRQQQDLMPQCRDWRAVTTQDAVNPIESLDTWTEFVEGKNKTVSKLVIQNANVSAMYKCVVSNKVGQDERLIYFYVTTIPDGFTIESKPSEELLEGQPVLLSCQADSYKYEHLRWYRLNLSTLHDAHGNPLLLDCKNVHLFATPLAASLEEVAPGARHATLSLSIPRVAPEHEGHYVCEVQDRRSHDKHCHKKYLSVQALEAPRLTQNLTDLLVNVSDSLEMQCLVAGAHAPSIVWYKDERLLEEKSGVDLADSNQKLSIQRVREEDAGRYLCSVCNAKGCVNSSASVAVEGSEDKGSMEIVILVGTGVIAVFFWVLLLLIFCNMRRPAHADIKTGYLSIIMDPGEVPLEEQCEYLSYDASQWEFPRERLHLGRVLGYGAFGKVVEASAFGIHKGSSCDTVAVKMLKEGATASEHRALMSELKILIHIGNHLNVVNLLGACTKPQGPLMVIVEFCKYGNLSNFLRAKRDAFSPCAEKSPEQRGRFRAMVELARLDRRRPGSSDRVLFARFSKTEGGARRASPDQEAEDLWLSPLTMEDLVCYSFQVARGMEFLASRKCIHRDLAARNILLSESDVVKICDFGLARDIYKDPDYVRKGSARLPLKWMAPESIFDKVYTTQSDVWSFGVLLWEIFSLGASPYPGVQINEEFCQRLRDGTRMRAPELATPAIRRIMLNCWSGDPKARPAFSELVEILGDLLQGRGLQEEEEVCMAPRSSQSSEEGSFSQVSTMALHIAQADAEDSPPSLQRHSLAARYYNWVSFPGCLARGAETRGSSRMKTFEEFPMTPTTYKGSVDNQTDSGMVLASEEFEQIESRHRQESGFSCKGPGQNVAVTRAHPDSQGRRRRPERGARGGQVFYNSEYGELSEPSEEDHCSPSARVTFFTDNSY

Tyrosine-protein kinase Fes/Fps (Homo sapiens), sequence (P07332 whole entry): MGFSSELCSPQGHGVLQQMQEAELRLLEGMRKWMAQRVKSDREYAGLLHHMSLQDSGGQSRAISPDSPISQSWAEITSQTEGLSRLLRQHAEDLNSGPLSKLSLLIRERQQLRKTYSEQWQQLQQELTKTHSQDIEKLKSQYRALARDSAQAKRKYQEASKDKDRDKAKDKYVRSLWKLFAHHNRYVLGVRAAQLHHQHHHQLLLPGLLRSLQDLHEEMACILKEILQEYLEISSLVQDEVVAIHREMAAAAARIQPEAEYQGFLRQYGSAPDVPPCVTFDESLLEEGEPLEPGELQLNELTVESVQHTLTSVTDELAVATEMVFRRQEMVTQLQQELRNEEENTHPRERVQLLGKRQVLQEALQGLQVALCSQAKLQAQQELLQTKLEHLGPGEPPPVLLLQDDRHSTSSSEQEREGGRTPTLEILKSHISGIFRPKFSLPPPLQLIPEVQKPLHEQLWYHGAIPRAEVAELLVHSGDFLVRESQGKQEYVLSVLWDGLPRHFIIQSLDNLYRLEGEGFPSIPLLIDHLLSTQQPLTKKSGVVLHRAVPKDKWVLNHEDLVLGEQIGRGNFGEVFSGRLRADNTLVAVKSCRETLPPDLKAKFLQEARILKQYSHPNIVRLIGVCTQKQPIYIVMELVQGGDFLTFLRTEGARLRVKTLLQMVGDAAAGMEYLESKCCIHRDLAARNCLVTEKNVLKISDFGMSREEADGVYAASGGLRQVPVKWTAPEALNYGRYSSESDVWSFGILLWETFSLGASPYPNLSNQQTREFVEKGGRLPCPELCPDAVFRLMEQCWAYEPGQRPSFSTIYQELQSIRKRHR
Aurora kinase B, sequence (Q96GD4 whole entry): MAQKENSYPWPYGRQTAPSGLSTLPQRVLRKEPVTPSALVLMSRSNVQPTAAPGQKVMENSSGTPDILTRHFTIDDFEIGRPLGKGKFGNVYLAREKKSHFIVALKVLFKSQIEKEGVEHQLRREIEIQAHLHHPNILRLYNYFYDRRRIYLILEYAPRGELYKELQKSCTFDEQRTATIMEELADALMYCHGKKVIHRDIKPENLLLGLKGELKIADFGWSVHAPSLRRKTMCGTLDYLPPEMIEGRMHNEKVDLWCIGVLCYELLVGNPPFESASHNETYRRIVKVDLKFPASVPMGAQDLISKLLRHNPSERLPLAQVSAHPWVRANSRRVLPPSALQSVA
Activin receptor type-1-like (Homo sapiens), sequence (P37023 whole entry): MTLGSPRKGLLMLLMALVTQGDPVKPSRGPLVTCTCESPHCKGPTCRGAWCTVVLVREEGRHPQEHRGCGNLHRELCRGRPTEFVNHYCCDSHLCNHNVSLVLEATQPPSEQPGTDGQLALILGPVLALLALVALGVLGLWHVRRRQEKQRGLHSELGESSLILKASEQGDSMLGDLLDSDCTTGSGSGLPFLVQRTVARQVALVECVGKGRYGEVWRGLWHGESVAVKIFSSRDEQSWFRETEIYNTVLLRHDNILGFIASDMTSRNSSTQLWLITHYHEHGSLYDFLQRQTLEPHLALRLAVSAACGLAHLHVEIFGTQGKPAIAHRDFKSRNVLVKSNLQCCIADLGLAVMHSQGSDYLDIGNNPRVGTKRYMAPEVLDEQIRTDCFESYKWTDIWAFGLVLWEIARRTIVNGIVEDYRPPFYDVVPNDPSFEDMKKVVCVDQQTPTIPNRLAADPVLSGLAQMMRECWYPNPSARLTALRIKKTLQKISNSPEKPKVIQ
Serine/threonine-protein kinase MARK2 (Homo sapiens), sequence (Q7KZI7 whole entry): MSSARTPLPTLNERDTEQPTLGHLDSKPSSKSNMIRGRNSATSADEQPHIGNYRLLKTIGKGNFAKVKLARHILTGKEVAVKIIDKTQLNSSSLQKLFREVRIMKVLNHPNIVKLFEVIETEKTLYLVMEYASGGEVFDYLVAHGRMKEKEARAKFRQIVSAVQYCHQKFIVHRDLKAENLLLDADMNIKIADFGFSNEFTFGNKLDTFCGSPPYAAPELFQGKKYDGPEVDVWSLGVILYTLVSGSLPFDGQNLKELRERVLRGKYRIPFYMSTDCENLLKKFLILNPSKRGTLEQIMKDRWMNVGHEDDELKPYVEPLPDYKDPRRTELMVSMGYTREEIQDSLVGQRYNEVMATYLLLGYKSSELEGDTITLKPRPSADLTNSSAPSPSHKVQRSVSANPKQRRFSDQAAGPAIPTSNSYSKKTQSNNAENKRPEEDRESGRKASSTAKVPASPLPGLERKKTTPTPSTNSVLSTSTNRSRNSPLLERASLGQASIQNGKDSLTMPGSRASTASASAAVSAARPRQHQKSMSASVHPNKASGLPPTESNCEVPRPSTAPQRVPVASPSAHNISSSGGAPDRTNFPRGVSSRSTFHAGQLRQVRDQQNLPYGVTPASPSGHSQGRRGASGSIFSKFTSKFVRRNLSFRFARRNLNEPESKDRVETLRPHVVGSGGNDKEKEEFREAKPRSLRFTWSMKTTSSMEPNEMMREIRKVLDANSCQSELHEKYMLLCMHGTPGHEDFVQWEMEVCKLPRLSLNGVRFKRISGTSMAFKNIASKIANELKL
Dual specificity tyrosine-phosphorylation-regulated kinase 1B (Homo sapiens), sequence (Q9Y463 whole entry, looked up): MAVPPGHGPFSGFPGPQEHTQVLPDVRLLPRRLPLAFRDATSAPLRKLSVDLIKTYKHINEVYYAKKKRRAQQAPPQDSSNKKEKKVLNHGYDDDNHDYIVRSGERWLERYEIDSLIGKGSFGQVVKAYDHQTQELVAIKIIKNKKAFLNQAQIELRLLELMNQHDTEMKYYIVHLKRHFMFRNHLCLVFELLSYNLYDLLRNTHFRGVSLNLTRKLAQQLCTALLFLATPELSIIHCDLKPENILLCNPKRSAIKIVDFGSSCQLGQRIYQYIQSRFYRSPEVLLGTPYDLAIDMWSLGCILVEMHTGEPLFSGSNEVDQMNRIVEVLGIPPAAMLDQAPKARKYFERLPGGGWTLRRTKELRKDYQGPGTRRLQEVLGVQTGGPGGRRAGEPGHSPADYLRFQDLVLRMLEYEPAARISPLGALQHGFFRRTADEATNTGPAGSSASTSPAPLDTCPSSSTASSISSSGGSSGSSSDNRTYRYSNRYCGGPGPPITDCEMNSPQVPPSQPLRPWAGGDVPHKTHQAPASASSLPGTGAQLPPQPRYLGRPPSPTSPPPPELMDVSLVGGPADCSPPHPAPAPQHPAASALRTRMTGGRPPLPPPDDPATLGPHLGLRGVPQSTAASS
G protein-coupled receptor kinase 6 (Homo sapiens), sequence (P43250 whole entry, looked up): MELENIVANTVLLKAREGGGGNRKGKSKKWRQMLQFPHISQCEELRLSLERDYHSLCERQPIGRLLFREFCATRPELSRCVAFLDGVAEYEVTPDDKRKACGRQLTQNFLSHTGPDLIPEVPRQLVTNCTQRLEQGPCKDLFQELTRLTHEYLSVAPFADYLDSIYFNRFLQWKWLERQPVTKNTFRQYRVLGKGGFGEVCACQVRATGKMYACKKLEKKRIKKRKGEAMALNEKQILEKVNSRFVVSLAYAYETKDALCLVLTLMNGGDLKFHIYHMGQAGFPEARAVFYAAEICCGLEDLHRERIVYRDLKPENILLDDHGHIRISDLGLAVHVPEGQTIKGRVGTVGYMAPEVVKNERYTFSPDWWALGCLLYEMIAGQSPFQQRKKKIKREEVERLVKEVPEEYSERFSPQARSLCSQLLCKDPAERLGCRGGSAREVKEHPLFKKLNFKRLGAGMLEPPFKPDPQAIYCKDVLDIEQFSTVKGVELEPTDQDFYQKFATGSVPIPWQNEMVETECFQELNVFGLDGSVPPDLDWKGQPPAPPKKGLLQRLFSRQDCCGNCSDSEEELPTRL

As a reminder, the residual activity is the signal under treatment as a percentage of the control signal. The term IC50 denotes the point on the concentration scale where inhibition reaches its midpoint. A high value points to weaker potency. For the compound `COc1cc2c(Oc3ccc(-c4nc5ccccc5s4)cc3)ncnc2cc1OCCCN1CCN(C)CC1`, the residual activity was 105% in experiment [1]; 87% in experiment [2]; 87% in experiment [3]; 96% in [4]; 99% in [5]; 90% in experiment [6]. In addition, the residual activity in experiment [7] was 82%; in experiment [8] it was 104%; in experiment [9], 66%; in experiment [10], 96%; in [11], 229%; in experiment [12] it was 22%. Moreover, the residual activity in [13] was determined as 153%; in experiment [14], 91%; in experiment [15] it was 78%; on Aurora kinase B it was 18%; in experiment [16], 163%; in experiment [17], 86%. In addition, the residual activity in experiment [18] worked out at 102%; in experiment [19], 117%; in [20], 65%; in experiment [21], 98%; in experiment [22], 81%. In addition, the concentration for half-maximal inhibition (IC50) in [23] came out at 121 nM.
In the case of `COc1cc2c(Oc3ccc(-c4nc5ccccc5s4)cc3)ncnc2cc1OCCCN1CCCC1`, the residual activity in [1] stood at 98%; in [2] it was 89%; in experiment [3], 86%; in [4], 98%; in experiment [5] it was 83%; in experiment [6], 92%. Also, the residual activity in experiment [7] was determined as 90%; in [8], 101%; in [9], 97%; in experiment [10] it was 96%; in [11], 188%; in experiment [12], 46%. Also, the residual activity is 208% in [13]; 105% in experiment [14]; 92% in experiment [15]; 24% on Aurora kinase B; 126% in [16]; 72% in [17]. The residual activity in [18] came out at 94%; in experiment [19] it was 94%; in experiment [20] it was 57%; in [21] it was 80%; in experiment [22] it was 107%. Moreover, the IC50 in [23] was found to be 140 nM.
Consider `COc1cc2c(Oc3ccc(-c4nc5ccccc5s4)cc3F)ncnc2cc1OCCCN1CCN(C)CC1`, for which the residual activity was determined as 95% in experiment [1]; 90% in [2]; 86% in [3]; 86% in experiment [4]; 85% in experiment [5]; 102% in [6]. Also, the residual activity was determined as 87% in experiment [7]; 91% in experiment [8]; 70% in experiment [9]; 104% in [10]; 264% in experiment [11]; 24% in experiment [12]. Moreover, the residual activity in experiment [13] turned out to be 112%; in experiment [14], 104%; in [15], 92%; on Aurora kinase B, 20%; in experiment [16], 153%; in experiment [17], 86%. The residual activity in experiment [18] is 94%; in experiment [19] it was 116%; in experiment [20] it was 35%; in experiment [21], 82%; in experiment [22] it was 94%. The same compound showed an IC50 in [23] of 190 nM.
